ChEMBL document CHEMBL3580601, “Discovery of a Potent Parenterally Administered Factor XIa Inhibitor with Hydroxyquinolin-2(1H)-one as the P2' Moiety” (ACS Med Chem Lett, 2015)
Values after ≈ are worked out from the molar mass of the structure shown. Active and inactive are the calls of the source. No cut-off for these calls is given here.

Experiments:
Plasma [1] = assay: Anticoagulant activity in healthy human plasma assessed as concentration required to cause two fold prolongation of activated partial thromboplastin time; type: functional
[2] = Half life in human liver microsomes; type: ADME
Coagulation factor XI [3] = target: T1, Coagulation factor XI (Homo sapiens, UniProt P03951); assay: Inhibition of human coagulation factor 11a using p-nitroaniline as substrate assessed as substrate hydrolysis by spectrophotometry
T1 sequence (P03951 19-387 limits assumed): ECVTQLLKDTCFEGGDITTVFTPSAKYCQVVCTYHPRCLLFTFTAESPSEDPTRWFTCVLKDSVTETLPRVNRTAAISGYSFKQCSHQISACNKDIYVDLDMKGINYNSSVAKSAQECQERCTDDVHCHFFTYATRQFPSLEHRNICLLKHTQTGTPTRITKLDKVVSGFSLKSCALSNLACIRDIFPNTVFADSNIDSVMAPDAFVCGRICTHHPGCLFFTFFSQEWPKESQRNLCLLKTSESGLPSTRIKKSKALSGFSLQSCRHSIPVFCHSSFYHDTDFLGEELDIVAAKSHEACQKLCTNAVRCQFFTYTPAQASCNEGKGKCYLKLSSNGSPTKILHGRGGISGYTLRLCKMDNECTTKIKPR
T1 sequence (P03951 388-625 limits assumed): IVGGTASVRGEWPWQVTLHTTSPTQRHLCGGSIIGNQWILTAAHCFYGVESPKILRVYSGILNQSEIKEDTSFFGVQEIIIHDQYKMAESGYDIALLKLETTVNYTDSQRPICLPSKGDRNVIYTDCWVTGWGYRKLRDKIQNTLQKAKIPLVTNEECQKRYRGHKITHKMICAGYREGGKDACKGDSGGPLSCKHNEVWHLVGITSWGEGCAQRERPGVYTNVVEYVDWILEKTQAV
Summary of the method: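 Human enzyme Ki, averaged over multiple determinations (n = 2).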

[4] = Solubility in 50 mM pH 6.5 phosphate buffer using amorphous form of compound; type: physicochemical
[5] = Half life in rat at 1 mg/kg, iv; type: ADME, organism-based; conditions: in vivo
Plasma [6] = assay: Anticoagulant activity in rabbit plasma assessed as prolongation of prothrombin time at 100 uM; type: functional, cell-free; conditions: Oryctolagus cuniculus
Oryctolagus cuniculus [7] = assay: Antithrombotic activity in iv dosed rabbit model of electrically induced carotid arterial thrombosis assessed as reduction in thrombus formation; type: functional, organism-based
Plasma [8] = assay: Anticoagulant activity in rabbit plasma assessed as prolongation of thrombin time at 100 uM; type: functional, cell-free; conditions: Oryctolagus cuniculus
Oryctolagus cuniculus [9] = assay: Antithrombotic activity in iv dosed rabbit model of electrically induced carotid arterial thrombosis assessed as increase in integrated blood flow of the injured artery; type: functional, organism-based
Plasma [10] = assay: Anticoagulant activity in dog plasma assessed as concentration required to cause 1.5 fold prolongation of activated partial thromboplastin time
Coagulation factor XI [11] = target: T1, Coagulation factor XI; assay: Inhibition of human coagulation factor 11a using p-nitroaniline as substrate assessed as substrate hydrolysis at 37 degC by spectrophotometry
Coagulation factor VII = target: T2, Coagulation factor VII (Homo sapiens, UniProt P08709); assay: Inhibition of coagulation factor 7a (unknown origin)
T2 sequence (P08709 whole entry): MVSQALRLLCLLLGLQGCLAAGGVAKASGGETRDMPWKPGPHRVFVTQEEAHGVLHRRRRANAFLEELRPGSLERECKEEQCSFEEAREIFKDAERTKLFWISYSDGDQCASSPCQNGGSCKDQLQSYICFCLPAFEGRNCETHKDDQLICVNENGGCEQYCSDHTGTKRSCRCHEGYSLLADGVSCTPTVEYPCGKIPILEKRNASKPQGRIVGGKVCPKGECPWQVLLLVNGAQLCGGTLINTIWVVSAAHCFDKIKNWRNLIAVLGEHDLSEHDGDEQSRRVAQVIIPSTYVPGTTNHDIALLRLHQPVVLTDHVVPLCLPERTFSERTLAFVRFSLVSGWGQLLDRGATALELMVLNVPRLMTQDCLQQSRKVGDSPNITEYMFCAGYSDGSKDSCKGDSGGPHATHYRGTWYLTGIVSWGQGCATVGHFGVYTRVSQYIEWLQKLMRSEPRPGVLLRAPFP
Summary of the method: (§1)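 Ki against each human enzyme, averaged from duplicate IC50 determinations.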

[12] = Unbound fraction in human plasma; type: ADME, cell-free
Plasma [13] = assay: Anticoagulant activity in rabbit plasma assessed as concentration required to cause 1.5 fold prolongation of activated partial thromboplastin time
[14] = target: Tissue-type plasminogen activator (Homo sapiens, UniProt P00750); assay: Inhibition of tPA (unknown origin); summary of the method: as §1
Sequence of Tissue-type plasminogen activator (P00750 whole entry): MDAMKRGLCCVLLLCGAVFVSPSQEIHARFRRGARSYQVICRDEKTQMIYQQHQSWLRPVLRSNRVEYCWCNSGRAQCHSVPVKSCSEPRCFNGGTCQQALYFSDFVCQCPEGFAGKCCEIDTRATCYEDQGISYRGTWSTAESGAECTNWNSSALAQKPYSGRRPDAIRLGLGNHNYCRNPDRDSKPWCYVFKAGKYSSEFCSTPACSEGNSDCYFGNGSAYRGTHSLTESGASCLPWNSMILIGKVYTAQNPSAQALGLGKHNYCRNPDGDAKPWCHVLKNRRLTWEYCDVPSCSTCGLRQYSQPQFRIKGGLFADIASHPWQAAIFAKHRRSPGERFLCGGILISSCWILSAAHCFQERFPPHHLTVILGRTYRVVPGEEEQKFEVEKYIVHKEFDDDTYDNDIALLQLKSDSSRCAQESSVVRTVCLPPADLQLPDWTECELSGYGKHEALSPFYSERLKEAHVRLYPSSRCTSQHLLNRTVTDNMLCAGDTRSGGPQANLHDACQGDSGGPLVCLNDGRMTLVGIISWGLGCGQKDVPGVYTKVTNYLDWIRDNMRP

Coagulation factor IX = Coagulation factor IX (Homo sapiens, UniProt P00740); assay: Inhibition of coagulation factor 9a (unknown origin); summary of the method: as §1
Sequence of Coagulation factor IX (P00740 47-191 limits assumed): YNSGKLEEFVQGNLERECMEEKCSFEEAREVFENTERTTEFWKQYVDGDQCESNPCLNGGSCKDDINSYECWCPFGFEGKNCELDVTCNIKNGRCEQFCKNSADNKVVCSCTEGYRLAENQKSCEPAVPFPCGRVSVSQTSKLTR
Sequence of Coagulation factor IX (P00740 227-461 limits assumed): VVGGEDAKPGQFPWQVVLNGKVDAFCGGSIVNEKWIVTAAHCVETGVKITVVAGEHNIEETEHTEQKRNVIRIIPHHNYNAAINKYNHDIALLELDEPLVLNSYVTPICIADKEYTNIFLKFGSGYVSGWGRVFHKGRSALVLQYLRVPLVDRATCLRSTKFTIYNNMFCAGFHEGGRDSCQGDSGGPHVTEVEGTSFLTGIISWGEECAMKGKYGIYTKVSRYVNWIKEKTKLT

[15] = Unbound fraction in dog plasma; type: ADME, cell-free, Canis lupus familiaris
Plasma [16] = assay: Anticoagulant activity in cynomolgus monkey plasma assessed as concentration required to cause 1.5 fold prolongation of activated partial thromboplastin time
Coagulation factor XII = target: T3, Coagulation factor XII (Homo sapiens, UniProt P00748); assay: Inhibition of coagulation factor 12a (unknown origin); summary of the method: as §1
T3 sequence (P00748 whole entry): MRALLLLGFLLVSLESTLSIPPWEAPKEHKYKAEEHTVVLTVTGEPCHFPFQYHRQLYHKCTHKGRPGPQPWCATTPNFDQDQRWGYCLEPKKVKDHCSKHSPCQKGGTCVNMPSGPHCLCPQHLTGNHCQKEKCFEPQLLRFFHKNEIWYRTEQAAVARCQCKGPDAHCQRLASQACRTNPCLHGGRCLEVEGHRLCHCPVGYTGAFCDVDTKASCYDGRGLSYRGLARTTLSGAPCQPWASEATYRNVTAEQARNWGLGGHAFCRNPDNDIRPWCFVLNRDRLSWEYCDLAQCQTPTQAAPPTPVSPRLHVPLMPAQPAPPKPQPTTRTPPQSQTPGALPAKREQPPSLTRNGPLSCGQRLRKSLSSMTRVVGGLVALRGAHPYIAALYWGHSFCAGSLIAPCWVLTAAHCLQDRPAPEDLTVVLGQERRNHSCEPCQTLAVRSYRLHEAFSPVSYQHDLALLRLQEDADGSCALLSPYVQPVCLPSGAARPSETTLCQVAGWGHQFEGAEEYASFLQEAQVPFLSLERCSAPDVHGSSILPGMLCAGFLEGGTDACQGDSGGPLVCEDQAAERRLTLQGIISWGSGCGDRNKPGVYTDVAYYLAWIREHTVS

Trypsin = Trypsin (Homo sapiens, UniProt P07477+P07478+P35030); assay: Inhibition of trypsin (unknown origin); type: protein assay; summary of the method: as §1
Oryctolagus cuniculus [17] = species on record: Oryctolagus cuniculus; assay: Toxicity in rabbit cuticle bleeding time model assessed as prologation of bleeding time at 100 uM; type: organism-based; conditions: in vivo
[18] = Unbound fraction in cynomolgus monkey plasma; type: ADME, cell-free, Macaca fascicularis
[19] = target: Vitamin K-dependent protein C (Homo sapiens, UniProt P04070); assay: Inhibition of APC (unknown origin); summary of the method: as §1
Sequence of Vitamin K-dependent protein C (P04070 43-197 limits assumed): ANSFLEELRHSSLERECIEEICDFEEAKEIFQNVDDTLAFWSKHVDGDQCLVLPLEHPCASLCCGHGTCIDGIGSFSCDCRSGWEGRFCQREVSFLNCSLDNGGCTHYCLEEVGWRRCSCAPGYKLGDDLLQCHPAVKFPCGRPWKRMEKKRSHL
Sequence of Vitamin K-dependent protein C (P04070 212-461 limits assumed): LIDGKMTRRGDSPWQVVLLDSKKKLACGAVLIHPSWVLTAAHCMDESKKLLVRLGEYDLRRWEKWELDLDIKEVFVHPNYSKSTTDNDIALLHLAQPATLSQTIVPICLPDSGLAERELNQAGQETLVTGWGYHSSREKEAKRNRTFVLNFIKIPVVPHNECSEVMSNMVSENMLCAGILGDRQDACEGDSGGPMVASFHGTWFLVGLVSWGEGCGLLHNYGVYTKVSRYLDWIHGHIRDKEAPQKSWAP

Kallikrein-1 = Kallikrein-1 (Homo sapiens, UniProt P06870); assay: Inhibition of tissue kallikrein (unknown origin); summary of the method: as §1
Sequence of Kallikrein-1 (P06870 whole entry): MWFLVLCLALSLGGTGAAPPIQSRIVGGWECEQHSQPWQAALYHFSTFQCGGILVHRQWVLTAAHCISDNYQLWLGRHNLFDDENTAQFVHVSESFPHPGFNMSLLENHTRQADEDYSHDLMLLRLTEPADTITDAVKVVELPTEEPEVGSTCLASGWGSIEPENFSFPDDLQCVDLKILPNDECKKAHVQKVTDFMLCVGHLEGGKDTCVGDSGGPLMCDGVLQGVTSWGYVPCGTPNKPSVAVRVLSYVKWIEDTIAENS

Plasma kallikrein = Plasma kallikrein (Homo sapiens, UniProt P03952); assay: Inhibition of plasma kallikrein (unknown origin); summary of the method: as §1
Sequence of Plasma kallikrein (P03952 20-390 limits assumed): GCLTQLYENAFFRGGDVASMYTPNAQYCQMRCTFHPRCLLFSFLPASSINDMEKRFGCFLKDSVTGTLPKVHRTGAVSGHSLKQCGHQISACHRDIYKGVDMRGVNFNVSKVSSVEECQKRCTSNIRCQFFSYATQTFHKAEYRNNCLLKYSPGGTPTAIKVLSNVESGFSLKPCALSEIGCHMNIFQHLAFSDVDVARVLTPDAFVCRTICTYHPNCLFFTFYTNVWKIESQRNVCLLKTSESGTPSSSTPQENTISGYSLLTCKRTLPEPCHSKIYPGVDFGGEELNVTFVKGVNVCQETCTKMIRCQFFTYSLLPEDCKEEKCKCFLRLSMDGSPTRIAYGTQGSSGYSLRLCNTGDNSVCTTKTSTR
Sequence of Plasma kallikrein (P03952 391-638 limits assumed): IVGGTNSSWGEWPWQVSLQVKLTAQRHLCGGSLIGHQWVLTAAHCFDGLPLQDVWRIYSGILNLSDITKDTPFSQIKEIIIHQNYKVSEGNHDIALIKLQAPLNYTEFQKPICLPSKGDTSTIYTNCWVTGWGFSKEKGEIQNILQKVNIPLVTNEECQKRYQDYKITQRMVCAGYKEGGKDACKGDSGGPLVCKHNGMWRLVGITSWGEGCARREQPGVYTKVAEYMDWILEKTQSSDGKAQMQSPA

[20] = Inhibition of rabbit coagulation factor 11a using p-nitroaniline as substrate assessed as substrate hydrolysis at 37 degC by spectrophotometry; design: species or system Oryctolagus cuniculus
[21] = Unbound fraction in rat plasma; type: ADME, cell-free
Prothrombin = Prothrombin (Homo sapiens, UniProt P00734); assay: Inhibition of thrombin (unknown origin); summary of the method: as §1
Plasma [22] = assay: Anticoagulant activity in rabbit plasma assessed as prolongation of activated partial thromboplastin time at 100 uM; type: functional, Oryctolagus cuniculus
[23] = Inhibition of chymotrypsin (unknown origin); design: species or system Homo sapiens; summary of the method: as §1
[24] = Unbound fraction in rabbit plasma; type: ADME, cell-free, Oryctolagus cuniculus
[25] = target: Urokinase-type plasminogen activator (Homo sapiens, UniProt P00749); assay: Inhibition of urokinase (unknown origin); summary of the method: as §1
Coagulation factor X = Coagulation factor X (Homo sapiens, UniProt P00742); assay: Inhibition of coagulation factor 10a (unknown origin); summary of the method: as §1
Sequence of Coagulation factor X (P00742 41-179 limits assumed): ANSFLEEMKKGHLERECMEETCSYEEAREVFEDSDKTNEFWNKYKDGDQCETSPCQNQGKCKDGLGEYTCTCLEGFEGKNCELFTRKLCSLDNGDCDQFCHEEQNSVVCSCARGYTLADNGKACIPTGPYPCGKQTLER
Sequence of Coagulation factor X (P00742 235-488 limits assumed): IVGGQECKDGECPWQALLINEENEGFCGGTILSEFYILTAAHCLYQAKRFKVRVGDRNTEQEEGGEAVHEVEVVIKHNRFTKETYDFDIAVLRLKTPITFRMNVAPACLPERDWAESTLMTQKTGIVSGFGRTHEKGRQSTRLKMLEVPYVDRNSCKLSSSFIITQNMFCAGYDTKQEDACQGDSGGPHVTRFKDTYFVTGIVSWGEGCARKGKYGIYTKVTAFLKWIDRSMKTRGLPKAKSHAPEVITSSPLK

Plasma [26] = assay: Anticoagulant activity in rat plasma assessed as concentration required to cause 1.5 fold prolongation of activated partial thromboplastin time
[27] = Half life in rabbit at 1 mg/kg, iv; type: ADME, organism-based, Oryctolagus cuniculus; conditions: in vivo
Summary of the method: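 Rabbits given a single IV dose of 1 mg/kg of the HCl salt in 10% DMAc/90% D5W (5% dextrose in water), with half-life taken from the plasma PK profile.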

[28] = Half life in cynomolgus monkey at 1 mg/kg, iv; type: ADME, organism-based, Macaca fascicularis; conditions: in vivo
[29] = Half life in dog at 1 mg/kg, iv; type: ADME, organism-based, Canis lupus familiaris; conditions: in vivo
Summary of the method: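 Dogs dosed IV at 1 mg/kg with the HCl salt in 10% DMAc/10% ethanol/10% propylene glycol/70% water, with half-life from the pharmacokinetic profile.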

SMILES: Cc1ccc(-n2cnnn2)c(CCC(=O)N[C@@H](Cc2ccccc2)c2nc(-c3ccc4[nH]c(=O)ccc4c3)c(Cl)[nH]2)c1
- 2aPTT (Plasma [1]): 69 µM
- half-life [2]: 2.2 min
- Ki (Coagulation factor XI [3]): 12 nM

SMILES: O=C(/C=C/c1cc(Cl)ccc1-n1cnnn1)N[C@@H](Cc1ccccc1)c1nc(-c2ccc3c(c2)CCC(=O)N3)c(Cl)[nH]1
- 2aPTT (Plasma [1]): 60 µM
- half-life [2]: 48 min
- Ki (Coagulation factor XI [3]): 19 nM

SMILES: Cc1ccc(-n2cnnn2)c(CCC(=O)N[C@@H](Cc2ccccc2)c2nc(-c3ccc4[nH]c(=O)cc(O)c4c3)c(Cl)[nH]2)c1
- 2aPTT (Plasma [1]): 9.1 µM
- half-life [2]: 10 min
- Ki (Coagulation factor XI [3]): 0.5 nM

SMILES: COC(=O)Nc1ccc(-c2nc([C@H](CC(=O)N3CCS(=O)(=O)CC3)NC(=O)/C=C/c3cc(Cl)ccc3-n3cnnn3)[nH]c2Cl)cc1
- solubility [4]: 1 µg/mL (≈ 1.45 µM)
- 2aPTT (Plasma [1]): 3.6 µM
- half-life [2]: 154 min
- Ki (Coagulation factor XI [3]): 0.3 nM

SMILES: COC(=O)Nc1ccc(-c2nc([C@H](CC(=O)N3CCN(C(C)=O)CC3)NC(=O)/C=C/c3cc(Cl)ccc3-n3cnnn3)[nH]c2Cl)cc1
- solubility [4]: 3 µg/mL (≈ 4.4 µM)
- 2aPTT (Plasma [1]): 4.6 µM
- half-life [2]: 45 min
- Ki (Coagulation factor XI [3]): 0.6 nM

SMILES: O=C(/C=C/c1cc(Cl)ccc1-n1cnnn1)N[C@@H](Cc1ccccc1)c1nc(-c2ccc3[nH]c(=O)cc(O)c3c2)c(Cl)[nH]1
- 2aPTT (Plasma [1]): 11 µM
- half-life [2]: 56 min
- Ki (Coagulation factor XI [3]): 0.18 nM

SMILES: CN1CCN(C(=O)C[C@H](NC(=O)/C=C/c2cc(Cl)ccc2-n2cnnn2)c2nc(-c3ccc4[nH]c(=O)cc(O)c4c3)c(Cl)[nH]2)CC1.O=C(O)C(F)(F)F
- half-life [5]: 66 min

SMILES: CN1CCN(C(=O)C[C@H](NC(=O)/C=C/c2cc(Cl)ccc2-n2cnnn2)c2nc(-c3ccc4[nH]c(=O)cc(O)c4c3)c(Cl)[nH]2)CC1 [listing 1 of 2 here]
- Activity (Plasma [6]): inactive
- Activity (Oryctolagus cuniculus [7]): Dose-dependent effect
- Activity (Plasma [8]): inactive
- Activity (Oryctolagus cuniculus [9]): Dose-dependent effect

SMILES: CN1CCN(C(=O)C[C@H](NC(=O)/C=C/c2cc(Cl)ccc2-n2cnnn2)c2nc(-c3ccc4[nH]c(=O)cc(O)c4c3)c(Cl)[nH]2)CC1 [listing 2 of 2 here]
- solubility [4]: 17 µg/mL (≈ 25.6 µM)
- EC1.5 (Plasma [10]): 0.3 µM
- Ki (Coagulation factor XI [11]): 0.1 nM
- Ki (Coagulation factor VII): > 13300 nM
- fraction unbound [12]: 0.08
- EC1.5 (Plasma [13]): 1 µM
- Ki [14]: 29000 nM
- Ki (Coagulation factor IX): > 60000 nM
- 2aPTT (Plasma [1]): 1 µM
- half-life [2]: > 200 min
- Ki (Coagulation factor XI [3]): 0.04 nM
- fraction unbound [15]: 0.18
- EC1.5 (Plasma [16]): 0.3 µM
- Ki (Coagulation factor XII): > 20000 nM
- Ki (Trypsin): 6200 nM
- Activity (Oryctolagus cuniculus [17]): Non-toxic
- fraction unbound [18]: 0.08
- Ki [19]: > 54000 nM
- Ki (Kallikrein-1): > 30000 nM
- Ki (Plasma kallikrein): 7 nM
- Ki [20]: 0.58 nM
- fraction unbound [21]: 0.026
- Ki (Prothrombin): 7400 nM
- fold change (FC) (Plasma [22]): 3.2
- Ki [23]: 400 nM
- EC50 (Oryctolagus cuniculus [7]): 530 nM
- fraction unbound [24]: 0.07
- Ki [25]: > 1600 nM
- Ki (Coagulation factor X): > 9000 nM
- EC1.5 (Plasma [26]): >20 µM

SMILES: O=C(CCc1cc(Cl)ccc1-n1cnnn1)N[C@@H](Cc1ccccc1)c1nc(-c2ccc3[nH]c(=O)cc(O)c3c2)c(Cl)[nH]1
- 2aPTT (Plasma [1]): 7.2 µM
- half-life [2]: 6.6 min
- Ki (Coagulation factor XI [3]): 0.32 nM

SMILES: COC(=O)Nc1ccc(-c2nc([C@H](CC(=O)N3CCN(C)CC3)NC(=O)/C=C/c3cc(Cl)ccc3-n3cnnn3)[nH]c2Cl)cc1
- solubility [4]: 44 µg/mL (≈ 67.3 µM)
- 2aPTT (Plasma [1]): 3.7 µM
- half-life [2]: 25 min
- Ki (Coagulation factor XI [3]): 0.4 nM

SMILES: CN1CCN(C(=O)C[C@H](NC(=O)/C=C/c2cc(Cl)ccc2-n2cnnn2)c2nc(-c3ccc4[nH]c(=O)cc(O)c4c3)c(Cl)[nH]2)CC1.Cl
- half-life [27]: 66 min
- half-life [28]: 114 min
- half-life [29]: 66 min

SMILES: COC(=O)Nc1ccc(-c2nc([C@H](CC(=O)N3CCOCC3)NC(=O)/C=C/c3cc(Cl)ccc3-n3cnnn3)[nH]c2Cl)cc1
- solubility [4]: 1 µg/mL (≈ 1.56 µM)
- 2aPTT (Plasma [1]): 7.4 µM
- half-life [2]: 6.2 min
- Ki (Coagulation factor XI [3]): 0.7 nM

SMILES: COC(=O)Nc1ccc(-c2nc([C@H](Cc3ccccc3)NC(=O)/C=C/c3cc(Cl)ccc3-n3cnnn3)[nH]c2Cl)cc1
- solubility [4]: < 1 µg/mL
- 2aPTT (Plasma [1]): 19 µM
- half-life [2]: 46 min
- Ki (Coagulation factor XI [3]): 3.7 nM
